In ChEMBL document CHEMBL2321876 one finds Kd and Activity data, which are given here for 46 molecules.

A short description of test [1]: Displacement of Fl-Sal-AMS from Mycobacterium tuberculosis MbtA expressed in Escherichia coli after 30 mins by fluorescence polarization assay.
The test system of test [2] is Acinetobacter baumannii. The test can be described thus: Antibacterial activity against Acinetobacter baumannii ATCC 19606 using iron-replete M9 minimal media after 15 hrs by broth microdilution assay. The format is functional, organism-based. As to conditions: ATCC 19606 = CIP 70.34 = JCM 6841. The essentials: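 ATCC 19606 grown overnight at 30 °C on LB agar, washed twice in dipyridyl-containing M9/casamino acids medium, then diluted to A600 0.0003 in M9 minimal medium with 0.2% casamino acids plus 200 μM FeCl3. Inhibitors from DMSO at 100 μM final, in triplicate. Controls were tetracycline (100 ng/mL) and 1% DMSO. Incubated at 30 °C, A600 measured at 15 h.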
On the technique in general: In broth dilution the organism is exposed to a series of concentrations in liquid medium.

Test [3] in a line: Displacement of Fl-Sal-AMS from Acinetobacter baumanni BasE expressed in Escherichia coli after 30 mins by fluorescence polarization assay. Details: species or system Acinetobacter baumannii. For orientation: Fluorescence polarisation rises when a labelled molecule tumbles more slowly, as on binding a larger partner.
For test [4], the system named is Acinetobacter baumannii. The test can be described thus: Antibacterial activity against Acinetobacter baumannii ATCC 19606 using iron-deficient M9 minimal media after 15 hrs by broth microdilution assay. It is filed as functional, organism-based. As to conditions: ATCC 19606 = CIP 70.34 = JCM 6841. The essentials: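 ATCC 19606 grown overnight at 30 °C on LB agar, washed twice and resuspended in M9 minimal medium with 0.2% casamino acids and 200 μM dipyridyl. Inoculated at A600 0.0003 in this medium plus 1 μM FeCl3. Inhibitors from DMSO at 100 μM final, in triplicate. Tetracycline (100 ng/mL) and 1% DMSO as controls. Incubated at 30 °C; A600 read at 15 h.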

Activity calls are given as the source filed them. How the calls were made is not given here.

`O=C(O)c1cc(-c2ccccc2O)nc2c1cnn2Cc1ccncc1`: the figures for the Kd in test [1] and in test [3] (read-out: Kd) were 6.5 µM and 0.255 µM, respectively. The result in the test on Acinetobacter baumannii [2] and in the test on Acinetobacter baumannii [4] was inactive.
For `CC(=O)c1ccc(-c2cc(C(=O)O)c3cnn(Cc4ccncc4)c3n2)cc1`, the outcome in the test with Acinetobacter baumannii [2] and in the test on Acinetobacter baumannii [4] was inactive.
As for `C#Cc1cc(C(=O)O)c2cnn(Cc3ccncc3)c2n1`, the Kd amounted to 18.5 µM in test [1] and 2.04 µM in test [3] (read-out: Kd). The result with Acinetobacter baumannii [2] and in the test on Acinetobacter baumannii [4] was inactive.
As to `O=C(O)c1cc(-c2ccccc2)cc2nn(Cc3ccncc3)cc12`, the figures for the Kd in test [1] and in test [3] (read-out: Kd) were 58 µM and 66.4 µM, respectively. For the same molecule, the outcome in the test on Acinetobacter baumannii [2] and in the test with Acinetobacter baumannii [4] was inactive.
Turning to `O=C(O)c1cc(-c2ccc(F)cc2)nc2c1cnn2Cc1ccncc1`, the dissociation constant Kd in test [1] worked out at 1.89 µM; in test [3] (read-out: Kd), 0.028 µM. Further, the result in the test on Acinetobacter baumannii [2] and in the test with Acinetobacter baumannii [4] was inactive.
For `O=C(O)c1cc(NCCCO)nc2c1cnn2Cc1ccncc1`, the Kd in test [1] was 97.7 µM; in test [3] (read-out: Kd), 2.46 µM. The outcome in the test on Acinetobacter baumannii [2] and in the test on Acinetobacter baumannii [4] was inactive.
Consider `CN(C)C(=O)c1cc(-c2ccccc2)nc2c1cnn2Cc1ccncc1`, for which the Kd in test [1] was over 50 µM; in test [3] (read-out: Kd), 0.334 µM. Further, the result in the test on Acinetobacter baumannii [2] and with Acinetobacter baumannii [4] was inactive.
Regarding `CCCCCCCCOc1ccc(-c2cc(C(=O)O)c3cnn(Cc4ccncc4)c3n2)cc1`, the Kd in test [1] is over 50 µM; in test [3] (read-out: Kd) it was 0.191 µM. Besides, the outcome in the test with Acinetobacter baumannii [2] and in the test with Acinetobacter baumannii [4] was inactive.
For `CN(C)c1ccc(-c2cc(C(=O)O)c3cnn(Cc4ccncc4)c3n2)cc1`, the values for the equilibrium dissociation constant (Kd) in test [1] and in test [3] (read-out: Kd) were 1.7 µM and 0.628 µM, respectively. The result in the test with Acinetobacter baumannii [2] and in the test with Acinetobacter baumannii [4] was inactive.
For the molecule `O=C(O)c1cc(-c2cn[nH]c2)nc2c1cnn2Cc1ccncc1`, the Kd stood at 27.9 µM in test [1] and 2.3 µM in test [3] (read-out: Kd). The result with Acinetobacter baumannii [2] and in the test with Acinetobacter baumannii [4] was inactive.
On to `COc1ccc(Cn2ncc3c(C(=O)O)cc(-c4ccccc4)nc32)cc1`, for which the outcome with Acinetobacter baumannii [2] and with Acinetobacter baumannii [4] was inactive. Besides, in test [3] (read-out: Kd), the Kd was over 100 µM.
On to `COc1cc(-c2cc(C(=O)O)c3cnn(Cc4ccncc4)c3n2)ccc1C(=O)O`, for which the Kd in test [1] was 49.9 µM; in test [3] (read-out: Kd), 1.7 µM. Further, the result with Acinetobacter baumannii [2] and with Acinetobacter baumannii [4] was inactive.
As for `CC(=O)Nc1ccc(-c2cc(C(=O)O)c3cnn(Cc4ccncc4)c3n2)cc1`, the Kd was determined as 4.2 µM in test [1] and 0.747 µM in test [3] (read-out: Kd). Further, the outcome with Acinetobacter baumannii [2] and in the test with Acinetobacter baumannii [4] was inactive.
Consider `Cc1cccc(-c2cc(C(=O)O)c3cnn(Cc4ccncc4)c3n2)c1`, for which the Kd worked out at 7.4 µM in test [1] and 0.158 µM in test [3] (read-out: Kd). Further, the result with Acinetobacter baumannii [2] and in the test with Acinetobacter baumannii [4] was inactive.
In the case of `O=C(O)c1cc(-c2ccccc2)nc2c1cnn2Cc1ccc(O)cc1`, the results for the Kd in test [1] and in test [3] (read-out: Kd) were over 100 µM and 0.556 µM, respectively. Besides, the outcome with Acinetobacter baumannii [2] and with Acinetobacter baumannii [4] was inactive.
Regarding `Cc1ccc(-c2cc(C(=O)O)c3cnn(Cc4ccncc4)c3n2)cc1`, the Kd in test [1] was 1.44 µM; in test [3] (read-out: Kd), 0.212 µM. Also, the outcome with Acinetobacter baumannii [2] and in the test on Acinetobacter baumannii [4] was inactive.
`O=C(O)c1cc(N2CCOCC2)nc2c1cnn2Cc1ccncc1`: the Kd in test [1] turned out to be 29.1 µM; in test [3] (read-out: Kd), 1.45 µM. The outcome with Acinetobacter baumannii [2] and in the test on Acinetobacter baumannii [4] was inactive.
Regarding `O=C(O)c1cc(-c2cccs2)nc2c1cnn2Cc1ccncc1`, the Kd in test [1] worked out at 6.68 µM; in test [3] (read-out: Kd), 0.443 µM. In addition, the result in the test on Acinetobacter baumannii [2] and in the test on Acinetobacter baumannii [4] was inactive.
`O=C(O)c1cc(-c2ccc(-c3ccccc3)cc2)nc2c1cnn2Cc1ccncc1`: the values for the Kd in test [1] and in test [3] (read-out: Kd) were 3.5 µM and 0.125 µM, respectively. The result in the test on Acinetobacter baumannii [2] and in the test on Acinetobacter baumannii [4] was inactive.
Turning to `O=C(O)c1cc(-c2cccc(-c3ccccc3)c2)nc2c1cnn2Cc1ccncc1`, the Kd came out at 3.6 µM in test [1] and 0.164 µM in test [3] (read-out: Kd). Also, the result with Acinetobacter baumannii [2] and in the test with Acinetobacter baumannii [4] was inactive.
As to `CCn1ncc2c(C(=O)O)cc(-c3ccccc3)nc21`, the result with Acinetobacter baumannii [2] and with Acinetobacter baumannii [4] was inactive. In test [3] (read-out: Kd), the Kd was over 500 µM.
For `O=C(O)c1cc(-c2cncc3ccccc23)nc2c1cnn2Cc1ccncc1`, the Kd in test [1] is over 100 µM; in test [3] (read-out: Kd), 7.73 µM. The result in the test with Acinetobacter baumannii [2] and with Acinetobacter baumannii [4] was inactive.
For `O=C(O)c1cc(-c2ccccc2Cl)nc2c1cnn2Cc1ccncc1`, the Kd in test [1] was over 100 µM; in test [3] (read-out: Kd), 2.48 µM. Also, the result in the test with Acinetobacter baumannii [2] and in the test with Acinetobacter baumannii [4] was inactive.
With `Cc1ccsc1-c1cc(C(=O)O)c2cnn(Cc3ccncc3)c2n1`, the Kd is 19.2 µM in test [1] and 0.34 µM in test [3] (read-out: Kd). For the same molecule, the result in the test with Acinetobacter baumannii [2] and in the test on Acinetobacter baumannii [4] was inactive.
On to `N#Cc1ccc(-c2cc(C(=O)O)c3cnn(Cc4ccncc4)c3n2)cc1`, for which the result in the test on Acinetobacter baumannii [2] and with Acinetobacter baumannii [4] was inactive.
For the molecule `O=C(O)c1cc(-c2ccc(C(F)(F)F)cc2)nc2c1cnn2Cc1ccncc1`, the outcome with Acinetobacter baumannii [2] and in the test on Acinetobacter baumannii [4] was inactive.
For `O=C(O)c1cc(NCc2ccccc2)nc2c1cnn2Cc1ccncc1`, the Kd in test [1] was determined as 6.02 µM; in test [3] (read-out: Kd) it was 2.32 µM. Besides, the outcome in the test with Acinetobacter baumannii [2] and with Acinetobacter baumannii [4] was inactive.
On to `O=C(O)c1cc(-c2ccc([N+](=O)[O-])cc2)nc2c1cnn2Cc1ccncc1`, for which the outcome with Acinetobacter baumannii [2] and in the test with Acinetobacter baumannii [4] was inactive.
With `CS(=O)(=O)c1ccc(-c2cc(C(=O)O)c3cnn(Cc4ccncc4)c3n2)cc1`, the result in the test on Acinetobacter baumannii [2] and with Acinetobacter baumannii [4] was inactive.
In the case of `O=C(O)c1cc(-c2ccccc2)nc2c1cnn2Cc1cccnc1`, the outcome in the test with Acinetobacter baumannii [2] and in the test on Acinetobacter baumannii [4] was inactive. The equilibrium dissociation constant (Kd) in test [3] (read-out: Kd) was over 100 µM.
Turning to `CC(C)n1ncc2c(C(=O)O)cc(-c3ccccc3)nc21`, the result in the test with Acinetobacter baumannii [2] and with Acinetobacter baumannii [4] was inactive. Further, in test [3] (read-out: Kd), the dissociation constant (Kd) was over 500 µM.
For the molecule `COc1ccc(Cn2ncc3c(C(=O)O)cc(Nc4ccccc4)nc32)cc1`, the result in the test on Acinetobacter baumannii [2] and in the test with Acinetobacter baumannii [4] was inactive. The Kd in test [3] (read-out: Kd) is over 100 µM.
`CC(=O)c1ccc(-c2cc(C(=O)O)c3cnn(Cc4ccncc4)c3n2)s1`: the outcome in the test with Acinetobacter baumannii [2] and with Acinetobacter baumannii [4] was inactive.
Regarding `O=C(O)c1cc(-c2cc3ccccc3s2)nc2c1cnn2Cc1ccncc1`, the result in the test on Acinetobacter baumannii [2] and with Acinetobacter baumannii [4] was inactive.
Regarding `O=c1cc(-c2ccccc2)[nH]c2c1cnn2Cc1ccncc1`, the result in the test with Acinetobacter baumannii [2] and in the test on Acinetobacter baumannii [4] was inactive. Besides, in test [3] (read-out: Kd), the Kd is over 100 µM.
As to `O=C(O)c1cc(-c2ccc(-c3ccc(Cl)nc3)nc2)nc2c1cnn2Cc1ccncc1`, the outcome in the test on Acinetobacter baumannii [2] and in the test on Acinetobacter baumannii [4] was inactive.
Turning to `O=C(O)c1cc(-c2ccc(Br)cc2)nc2c1cnn2Cc1ccncc1`, the result in the test with Acinetobacter baumannii [2] and in the test with Acinetobacter baumannii [4] was inactive.
In the case of `O=C(O)c1ccc(-c2cc(C(=O)O)c3cnn(Cc4ccncc4)c3n2)cc1O`, the outcome with Acinetobacter baumannii [2] and in the test with Acinetobacter baumannii [4] was inactive.
Regarding `O=C(O)c1cc(-c2ccc(Cl)nc2)nc2c1cnn2Cc1ccncc1`, the outcome in the test on Acinetobacter baumannii [2] and in the test on Acinetobacter baumannii [4] was inactive.
Consider `O=C(O)c1cc(-c2ccc(Cl)cc2)nc2c1cnn2Cc1ccncc1`, for which the outcome in the test on Acinetobacter baumannii [2] and in the test with Acinetobacter baumannii [4] was inactive.
On to `O=C(O)c1cc(-c2ccccc2)nc2c1cnn2Cc1ccccc1`, for which the outcome in the test with Acinetobacter baumannii [2] and with Acinetobacter baumannii [4] was inactive. Moreover, the Kd in test [3] (read-out: Kd) is over 100 µM.
Take `O=C(O)c1cc(-c2ccccc2)nc2c1cnn2Cc1ccco1`: the outcome in the test with Acinetobacter baumannii [2] and in the test on Acinetobacter baumannii [4] was inactive. In addition, in test [3] (read-out: Kd), the Kd was over 100 µM.
As for `O=C(O)c1cc(-c2ccccc2)nc2[nH]ncc12`, the result in the test on Acinetobacter baumannii [2] and with Acinetobacter baumannii [4] was inactive. For the same molecule, the Kd in test [3] (read-out: Kd) was over 100 µM.
With `CCCCCCCCCCCCCCCCOc1ccc(-c2cc(C(=O)O)c3cnn(Cc4ccncc4)c3n2)cc1`, the outcome in the test with Acinetobacter baumannii [2] and in the test on Acinetobacter baumannii [4] was inactive. The Kd entry in test [3] is on record as “ND(Insoluble)”.
As to `CSc1ccc(-c2cc(C(=O)O)c3cnn(Cc4ccncc4)c3n2)cc1`, the outcome in the test with Acinetobacter baumannii [2] and in the test with Acinetobacter baumannii [4] was inactive.
With `O=C(O)c1cc(=O)[nH]c2c1cnn2Cc1ccncc1`, the result in the test with Acinetobacter baumannii [2] and with Acinetobacter baumannii [4] was inactive. For the same molecule, the Kd in test [3] (read-out: Kd) is over 100 µM.

In general, Kd refers to the concentration at which binding is half-saturated.
